Experimental data published in ChEMBL document CHEMBL1649165, “Activity profile in vitro of micafungin against Spanish clinical isolates of common and emerging species of yeasts and molds” (2009).
In brackets after ≈: the same amount, converted by molar mass. *1 amine or outer side, *2 acyl side, *3 side chain or, on linkers, in order; H or OH if unused. Where a SMILES comes first, the peptide text is derived from it. Bridges are numbered along the chain shown (N, C = ends). [ ]: non-standard residue; d: D form. The star is where a group is joined. hTyr(3S-OH,4S-OH,3'-OSO3H) = N[C@H](C(=O)O)[C@H](O)[C@@H](O)c1ccc(O)c(OS(=O)(=O)O)c1; Orn(4R-OH,5R-OH) = O=C([C@H](C[C@@H](O)[C@@H](O)N[*:3])N[*:1])[*:2]; Pro(3S-OH,4S-Me) = C[C@H]1CN[C@H](C(=O)O)[C@H]1O; X1 = CCCCCOc1ccc(-c2cc(-c3ccc(C(=O)*)cc3)no2)cc1; Gln(3R-OH) = NC(=O)C[C@@H](O)[C@H](N)C(=O)O; Hyp = O=C(O)[C@@H]1C[C@@H](O)CN1

Key:
Format in all cases: functional
Candida albicans = assay: Antimicrobial activity against Candida albicans by broth microdilution method
Outline: (§1)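 Clinical isolates from human patients, tested by broth microdilution using the AFST-EUCAST reference procedure for fermentative yeasts. The MIC was read per that reference method.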

Candida tropicalis = assay: Antimicrobial activity against Candida tropicalis by broth microdilution method; outline: as §1
Pichia kudriavzevii = assay: Antimicrobial activity against Candida krusei by broth microdilution method; outline: as §1
Clavispora lusitaniae = assay: Antimicrobial activity against Candida lusitaniae by broth microdilution method; outline: as §1
Debaryomyces hansenii = assay: Antimicrobial activity against Candida famata by broth microdilution method; outline: as §1
Pichia norvegensis = assay: Antimicrobial activity against Candida norvegensis by broth microdilution method; outline: as §1
Candida metapsilosis = assay: Antimicrobial activity against Candida metapsilosis by broth microdilution method; conditions: Lodderomyces metapsilosis; outline: as §1
Candida orthopsilosis = assay: Antimicrobial activity against Candida orthopsilosis by broth microdilution method; conditions: Lodderomyces orthopsilosis; outline: as §1
[1] = tested on: Kazachstania pintolopesii; assay: Antimicrobial activity against Candida pintolopesii by broth microdilution method; conditions: Arxiozyma pintolopesii; outline: as §1
[Candida] zeylanoides = Antimicrobial activity against Candida zeylanoides by broth microdilution method; conditions: Dujonia zeylanoides; outline: as §1
Saccharomyces cerevisiae = assay: Antimicrobial activity against Saccharomyces cerevisiae by broth microdilution method
[2] = tested on: Cryptococcus deneoformans; assay: Antimicrobial activity against Cryptococcus neoformans var. neoformans by broth microdilution method
Outline: (§2)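 Clinical isolates of nonfermentative yeasts, tested by broth microdilution following EUCAST recommendations. The only change from that method was a minor modification to improve growth.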

Trichosporon asahii = assay: Antimicrobial activity against Trichosporon asahii by broth microdilution method
Outline: (§3)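 Nonfermentative yeast clinical isolates (Rhodotorula, Trichosporon) tested by broth microdilution. The EUCAST yeast recommendations were followed strictly, with one minor modification to improve growth. MIC was read as the endpoint.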

Trichosporon inkin = assay: Antimicrobial activity against Trichosporon inkin by broth microdilution method; outline: as §3
Trichosporon jirovecii = assay: Antimicrobial activity against Trichosporon jirovecii by broth microdilution method; conditions: Cutaneotrichosporon jirovecii; outline: as §3
Naganishia albida = assay: Antimicrobial activity against Cryptococcus albidus by broth microdilution method; outline: as §2
Ustilago = assay: Antimicrobial activity against Ustilago spp by broth microdilution method
Trichosporon domesticum = assay: Antimicrobial activity against Trichosporon mycotoxinivorans by broth microdilution method; conditions: Apiotrichum domesticum
Outline: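 Spanish human clinical isolates were tested as nonfermentative yeasts by broth microdilution. The method strictly followed the EUCAST recommendations, with a minor modification to improve growth, and the read-out was the MIC.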

Trichosporon = assay: Antimicrobial activity against Trichosporon spp. by broth microdilution method; outline: as §3
Aspergillus versicolor = assay: Antimicrobial activity against Aspergillus versicolor by broth microdilution method
Outline: (§4)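 Clinical mould isolates, tested by broth microdilution using the AFST-EUCAST reference method for filamentous fungi. For echinocandins, the endpoint was the minimum effective concentration: the lowest drug concentration giving aberrant hyphal growth, read with an inverted microscope.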

Aspergillus ustus = assay: Antimicrobial activity against Aspergillus ustus by broth microdilution method; outline: as §4
Fennellia nivea = assay: Antimicrobial activity against Aspergillus niveus by broth microdilution method; outline: as §4
Aspergillus = assay: Antimicrobial activity against Aspergillus spp. by broth microdilution method; outline: as §4
Fusarium solani = assay: Antimicrobial activity against Fusarium solani by broth microdilution method
Outline: (§5)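 Filamentous fungus clinical isolates tested by the AFST-EUCAST reference broth microdilution method for moulds. For echinocandins, the endpoint was the minimum effective concentration: the lowest drug concentration giving aberrant hyphal growth, read with an inverted microscope.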

Paecilomyces lilacinus = assay: Antimicrobial activity against Paecilomyces lilacinus by broth microdilution method; conditions: Purpureocillium lilacinum; outline: as §5
Acremonium sp. = assay: Antimicrobial activity against Acremonium sp.by broth microdilution method; outline: as §4
[3] = tested on: Scopulariopsis brevicaulis; assay: Antimicrobial activity against Scopulariopsis brevicaulis by broth microdilution method; outline: as §5
Phialemonium curvatum = assay: Antimicrobial activity against Phialemonium curvatum by broth microdilution method; conditions: Thyridium curvatum; outline: as §5
[4] = Antimicrobial activity against Hormographiella aspergillata by broth microdilution method; conditions: Coprinopsis cinerea; outline: as §5
Coprinellus domesticus = assay: Antimicrobial activity against Hormographiella verticillata by broth microdilution method; outline: as §5
Neurospora sitophila = assay: Antimicrobial activity against Chrysonilia sitophila by broth microdilution method; outline: as §4
Scedosporium apiospermum = assay: Antimicrobial activity against Scedosporium apiospermum by broth microdilution method; outline: as §5
Exophiala dermatitidis = assay: Antimicrobial activity against Exophiala dermatitidis by broth microdilution method
Cladosporium = assay: Antimicrobial activity against Cladosporium spp. by broth microdilution method; outline: as §4
[5] = tested on: Cladophialophora bantiana; assay: Antimicrobial activity against Cladophialophora bantiana by broth microdilution method; outline: as §4
Scytalidium hyalinum = assay: Antimicrobial activity against Scytalidium hyalinum by broth microdilution method; conditions: Neoscytalidium hyalinum; outline: as §5
Lecythophora hoffmannii = assay: Antimicrobial activity against Lecythophora hoffmannii by broth microdilution method; conditions: Coniochaeta hoffmannii; outline: as §5
Lichtheimia corymbifera = assay: Antimicrobial activity against Mycocladus corymbiferus by broth microdilution method; outline: as §5
Mucor = assay: Antimicrobial activity against Mucor spp.by broth microdilution method; outline: as §5
[6] = tested on: Cunninghamella bertholletiae; assay: Antimicrobial activity against Cunninghamella bertholletiae by broth microdilution method; outline: as §4
Rhizomucor = assay: Antimicrobial activity against Rhizomucor spp.by broth microdilution method; outline: as §5
Saksenaea vasiformis = assay: Antimicrobial activity against Saksenaea vasiformis by broth microdilution method; outline: as §5
Exophiala jeanselmei = assay: Antimicrobial activity against Exophiala jeanselmei by broth microdilution method
Beauveria bassiana = assay: Antimicrobial activity against Beauveria bassiana by broth microdilution method; outline: as §4

CCCCCOc1ccc(-c2cc(-c3ccc(C(=O)N[C@H]4C[C@@H](O)[C@@H](O)NC(=O)[C@@H]5[C@@H](O)[C@@H](C)CN5C(=O)[C@H]([C@H](O)CC(N)=O)NC(=O)[C@H]([C@H](O)[C@@H](O)c5ccc(O)c(OS(=O)(=O)O)c5)NC(=O)[C@@H]5C[C@@H](O)CN5C(=O)[C@H]([C@@H](C)O)NC4=O)cc3)no2)cc1 [MICAFUNGIN] (X1-[Orn(4R-OH,5R-OH)]T[Hyp][hTyr(3S-OH,4S-OH,3'-OSO3H)][Gln(3R-OH)][Pro(3S-OH,4S-Me)]; lactam 1-C)
MIC50 (Candida albicans): 0.03 µg/mL (≈ 0.0236 µM)
MIC90 (Candida albicans): 0.03 µg/mL (≈ 0.0236 µM)
MIC50 (Candida tropicalis): 0.03 µg/mL (≈ 0.0236 µM)
MIC90 (Candida tropicalis): 0.03 µg/mL (≈ 0.0236 µM)
MIC50 (Pichia kudriavzevii): 0.03 µg/mL (≈ 0.0236 µM)
MIC90 (Pichia kudriavzevii): 0.06 µg/mL (≈ 0.0472 µM)
MIC50 (Clavispora lusitaniae): 0.03 µg/mL (≈ 0.0236 µM)
MIC90 (Clavispora lusitaniae): 0.03 µg/mL (≈ 0.0236 µM)
MIC50 (Debaryomyces hansenii): 0.03 µg/mL (≈ 0.0236 µM)
MIC90 (Debaryomyces hansenii): 0.12 µg/mL (≈ 0.0945 µM)
MIC50 (Pichia norvegensis): 0.03 µg/mL (≈ 0.0236 µM)
MIC90 (Pichia norvegensis): 0.12 µg/mL (≈ 0.0945 µM)
MIC50 (Candida metapsilosis): 0.03 µg/mL (≈ 0.0236 µM)
MIC90 (Candida metapsilosis): 0.12 µg/mL (≈ 0.0945 µM)
MIC50 (Candida orthopsilosis): 0.03 µg/mL (≈ 0.0236 µM)
MIC90 (Candida orthopsilosis): 0.12 µg/mL (≈ 0.0945 µM)
MIC50 [1]: 0.03 µg/mL (≈ 0.0236 µM)
MIC90 [1]: 0.12 µg/mL (≈ 0.0945 µM)
MIC50 ([Candida] zeylanoides): 0.03 µg/mL (≈ 0.0236 µM)
MIC90 ([Candida] zeylanoides): 0.12 µg/mL (≈ 0.0945 µM)
MIC50 (Saccharomyces cerevisiae): 0.03 µg/mL (≈ 0.0236 µM)
MIC90 (Saccharomyces cerevisiae): 0.06 µg/mL (≈ 0.0472 µM)
MIC50 [2]: > 16 µg/mL
MIC90 [2]: > 16 µg/mL
MIC50 (Trichosporon asahii): > 16 µg/mL
MIC90 (Trichosporon asahii): > 16 µg/mL
MIC50 (Trichosporon inkin): > 16 µg/mL
MIC90 (Trichosporon inkin): > 16 µg/mL
MIC50 (Trichosporon jirovecii): > 16 µg/mL
MIC90 (Trichosporon jirovecii): > 16 µg/mL
MIC50 (Naganishia albida): > 16 µg/mL
MIC90 (Naganishia albida): > 16 µg/mL
MIC50 (Ustilago): > 16 µg/mL
MIC90 (Ustilago): > 16 µg/mL
MIC50 (Trichosporon domesticum): > 16 µg/mL
MIC90 (Trichosporon domesticum): > 16 µg/mL
MIC50 (Trichosporon): > 16 µg/mL
MIC90 (Trichosporon): > 16 µg/mL
MIC50 (Aspergillus versicolor): 0.03 µg/mL (≈ 0.0236 µM)
MIC90 (Aspergillus versicolor): 0.06 µg/mL (≈ 0.0472 µM)
MIC50 (Aspergillus ustus): 0.06 µg/mL (≈ 0.0472 µM)
MIC90 (Aspergillus ustus): 0.25 µg/mL (≈ 0.197 µM)
MIC50 (Fennellia nivea): 0.06 µg/mL (≈ 0.0472 µM)
MIC90 (Fennellia nivea): 0.25 µg/mL (≈ 0.197 µM)
MIC50 (Aspergillus): 0.06 µg/mL (≈ 0.0472 µM)
MIC90 (Aspergillus): 0.25 µg/mL (≈ 0.197 µM)
MIC50 (Fusarium solani): > 16 µg/mL
MIC90 (Fusarium solani): > 16 µg/mL
MIC50 (Paecilomyces lilacinus): > 16 µg/mL
MIC90 (Paecilomyces lilacinus): > 16 µg/mL
MIC50 (Acremonium sp.): 0.12 µg/mL (≈ 0.0945 µM)
MIC90 (Acremonium sp.): 0.25 µg/mL (≈ 0.197 µM)
MIC50 [3]: > 16 µg/mL
MIC90 [3]: > 16 µg/mL
MIC50 (Phialemonium curvatum): > 16 µg/mL
MIC90 (Phialemonium curvatum): > 16 µg/mL
MIC50 [4]: > 16 µg/mL
MIC90 [4]: > 16 µg/mL
MIC50 (Coprinellus domesticus): > 16 µg/mL
MIC90 (Coprinellus domesticus): > 16 µg/mL
MIC50 (Neurospora sitophila): > 16 µg/mL
MIC90 (Neurospora sitophila): > 16 µg/mL
MIC50 (Scedosporium apiospermum): 0.03 µg/mL (≈ 0.0236 µM)
MIC90 (Scedosporium apiospermum): > 16 µg/mL
MIC50 (Exophiala dermatitidis): 0.03 µg/mL (≈ 0.0236 µM)
MIC90 (Exophiala dermatitidis): 0.06 µg/mL (≈ 0.0472 µM)
MIC50 (Cladosporium): 0.03 µg/mL (≈ 0.0236 µM)
MIC90 (Cladosporium): 0.06 µg/mL (≈ 0.0472 µM)
MIC50 [5]: 0.03 µg/mL (≈ 0.0236 µM)
MIC90 [5]: 0.06 µg/mL (≈ 0.0472 µM)
MIC50 (Scytalidium hyalinum): 0.03 µg/mL (≈ 0.0236 µM)
MIC90 (Scytalidium hyalinum): 0.06 µg/mL (≈ 0.0472 µM)
MIC50 (Lecythophora hoffmannii): 0.03 µg/mL (≈ 0.0236 µM)
MIC90 (Lecythophora hoffmannii): 0.06 µg/mL (≈ 0.0472 µM)
MIC50 (Lichtheimia corymbifera): > 16 µg/mL
MIC90 (Lichtheimia corymbifera): > 16 µg/mL
MIC50 (Mucor): > 16 µg/mL
MIC90 (Mucor): > 16 µg/mL
MIC50 [6]: > 16 µg/mL
MIC90 [6]: > 16 µg/mL
MIC50 (Rhizomucor): > 16 µg/mL
MIC90 (Rhizomucor): > 16 µg/mL
MIC50 (Saksenaea vasiformis): > 16 µg/mL
MIC90 (Saksenaea vasiformis): > 16 µg/mL
MIC50 (Exophiala jeanselmei): 0.03 µg/mL (≈ 0.0236 µM)
MIC90 (Exophiala jeanselmei): 0.06 µg/mL (≈ 0.0472 µM)
MIC50 (Beauveria bassiana): > 16 µg/mL
MIC90 (Beauveria bassiana): > 16 µg/mL
